Broadly, the IC50 is the concentration that gives 50% inhibition. Read a low IC50 as greater potency. As usually defined, the pKa is the negative logarithm of the acid dissociation constant.

The source of these data is ChEMBL document CHEMBL1125436, “Anthracene-9,10-diones as potential anticancer agents. Synthesis, DNA-binding, and biological studies on a series of 2,6-disubstituted derivatives” (J Med Chem, 1992).

In series [1] the test system is Nucleic Acid. The experiment in a line: Increase in Melting temperature (delta Tm) for Clostridium perfringens DNA on interaction against ligand (mole ratio of 10:1). The class given is functional. The method in brief:
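Working DNAP 0.10 mM and ligand 0.01 mM. Absorbance at 260 nm was followed against temperature. Tm was taken at the midpoint of the normalized curve and compared with native DNA; mean of ≥3 determinations.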

The subject of series [2] is Nucleic Acid. Kind of series: Increase in Melting temperature (delta Tm) for Micrococcus lysodeikticus DNA on interaction against ligand (mole ratio of 10:1). It counts as functional. To be noted: Micrococcus luteus. An outline of the steps: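 M. lysodeikticus DNA (28% A+T) in HNE buffer pH 7.0, dialysed and centrifuged before use; DNAP 0.10 mM with ligand 0.01 mM (10:1). A260 monitored against temperature; Tm at midpoint of normalized curve, ΔTm versus native DNA; mean of at least three determinations.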

Series [3] can be described thus: In vitro extracellular concentration required to reduce cell population to 50% against Chinese hamster V79 cells. It counts as functional, cell-based, Cricetulus griseus. An outline of the steps:
(§1)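 Cells seeded at ca. […] cells mL⁻¹, grown 24 h and counted to confirm log growth, then given compound (acetic acid salt or free base) in aqueous solution. Exposure 2 days for L1210 and Walker 256, 6 days for V79. Surviving cells counted; percent growth inhibition versus untreated controls; value is extracellular concentration giving 50% reduction.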

Series [4] in a line: In vitro extracellular concentration required to reduce cell population to 50% against Walker 256 (WS) carcinoma cells. The class given is functional, Rattus norvegicus. The method in brief: as §1
Series [5] in a line: Estimated pKa value of the compound. It counts as physicochemical.
The next series has as its system L1210. The experiment in a line: In vitro extracellular concentration required to reduce cell population to 50% against L1210 leukemia cells. The class given is functional, cell-based. As to conditions: Mus musculus. An outline of the steps: as §1
The subject of series [6] is Nucleic Acid. Kind of series: Compound was evaluated for the increase in melting temperature (delta Tm) for calf Thymus DNA on interaction with Ligand at DNAp to ligand ratio 10:1. The class given is functional. As to conditions: Bos taurus.
In series [7] the test system is Nucleic Acid. Kind of series: Compound was evaluated for the increase in melting temperature (delta Tm) for calf Thymus DNA on interaction with Ligand at DNAp to ligand ratio 20:1. It counts as functional. As to conditions: Bos taurus.
The subject of series [8] is Nucleic Acid. Kind of series: Increase in Melting temperature (delta Tm) for Calf thymus DNA on interaction against ligand (mole ratio of 10:1). As to conditions: Bos taurus. It counts as functional.
Series [9] has as its system Nucleic Acid. The experiment in a line: Compound was evaluated for the increase in melting temperature (delta Tm) for calf Thymus DNA on interaction with Ligand at DNAp to ligand ratio 40:1. The class given is functional. To be noted: Bos taurus.

`CCN(CC)CC(=O)Nc1ccc2c(c1)C(=O)c1ccc(NC(=O)CN(CC)CC)cc1C2=O`: the ΔTm in the series on Nucleic Acid [1] was 16.6; in the series on Nucleic Acid [2], above 16.6; in the series with Nucleic Acid [6], 13.5; in the series on Nucleic Acid [7], 7.7; in the series on Nucleic Acid [8] it was 13.5; in the series on Nucleic Acid [9], 3.7. Also, the IC50 worked out at 18 µM in series [3], 19 µM in [4] and 27000 nM in the series with L1210. Moreover, the pKa in series [5] is 10.

For the compound `O=C(CCN1CCCCC1CCO)Nc1ccc2c(c1)C(=O)c1ccc(NC(=O)CCN3CCCCC3CCO)cc1C2=O` (centres undefined), the ΔTm in the series with Nucleic Acid [1] is above 18.5; in the series with Nucleic Acid [2] it was above 14.6; in the series with Nucleic Acid [6], above 15.3; with Nucleic Acid [7], 9.2; in the series with Nucleic Acid [8], above 15.3; with Nucleic Acid [9] it was 4.1. Further, the IC50 was 12 µM in series [3], 3.6 µM in [4] and 280 nM in the series with L1210. In addition, the pKa in series [5] was 10.

Take `O=C(CCN(CCO)CCO)Nc1ccc2c(c1)C(=O)c1ccc(NC(=O)CCN(CCO)CCO)cc1C2=O`: the ΔTm with Nucleic Acid [1] is 11.7; in the series on Nucleic Acid [2], above 15.7; in the series with Nucleic Acid [6], 10.9; in the series with Nucleic Acid [7], 6.1; in the series with Nucleic Acid [8], 10.9; with Nucleic Acid [9] it was 3.2. Besides, the IC50 was 25.5 µM in [3], above 100 µM in series [4] and 4200 nM in the series with L1210. For the same compound, in series [5], the pKa was 9.

With `O=C(CCN1CCOCC1)Nc1ccc2c(c1)C(=O)c1ccc(NC(=O)CCN3CCOCC3)cc1C2=O`, the IC50 in [3] was 1.6 µM; in series [4] it was 4.2 µM; in the series with L1210, 570 nM. Further, the pKa in [5] was 8. The ΔTm came out at 4.9 in the series with Nucleic Acid [6] and 3 in the series on Nucleic Acid [7].

As to `O=C(CCN1CCCCC1CO)Nc1ccc2c(c1)C(=O)c1ccc(NC(=O)CCN3CCCCC3CO)cc1C2=O` (centres undefined), the figures for the IC50 (in [3]; in [4]; with L1210) were 3.6 µM, 2.8 µM and 500 nM, respectively. For the same compound, the pKa in [5] was 10. Also, the ΔTm was determined as 14.4 with Nucleic Acid [6], 7.9 in the series on Nucleic Acid [7] and 3.8 in the series with Nucleic Acid [9].

As to `CN1CCN(CCC(=O)Nc2ccc3c(c2)C(=O)c2ccc(NC(=O)CCN4CCN(C)CC4)cc2C3=O)CC1`, the IC50 in series [3] turned out to be 1.8 µM; in series [4] it was 3.1 µM; in the series with L1210 it was 1700 nM. Also, the pKa in [5] was 9. Also, the ΔTm with Nucleic Acid [6] was 9.2; with Nucleic Acid [7], 4.4.

For `O=C(CCN1CCCCC1)Nc1ccc2c(c1)C(=O)c1ccc(NC(=O)CCN3CCCCC3)cc1C2=O`, the ΔTm in the series on Nucleic Acid [1] is above 18.9; in the series on Nucleic Acid [2] it was above 14.5; with Nucleic Acid [6], above 15.3; in the series on Nucleic Acid [7], 7.3; in the series on Nucleic Acid [8], above 15.3; with Nucleic Acid [9], 3.7. Further, the IC50 in [3] is 1.7 µM; in series [4], 2 µM; in the series with L1210 it was 190 nM. Further, the pKa in series [5] is 10.4.

Turning to `CCN(CC)CCC(=O)Nc1ccc2c(c1)C(=O)c1ccc(NC(=O)CCN(CC)CC)cc1C2=O`, the ΔTm with Nucleic Acid [1] is above 20.5; with Nucleic Acid [2], above 18.1; in the series with Nucleic Acid [6] it was above 15.5; in the series on Nucleic Acid [7] it was 7.7; in the series with Nucleic Acid [8], above 15.5; in the series with Nucleic Acid [9], 3.7. Moreover, the figures for the IC50 (in series [3]; in series [4]; with L1210) were 2.9 µM, 2.7 µM and 340 nM, respectively. The pKa in series [5] was 10.8.

Turning to `O=C(CN1CCOCC1)Nc1ccc2c(c1)C(=O)c1ccc(NC(=O)CN3CCOCC3)cc1C2=O`, the IC50 in series [3] was above 100 µM; in series [4], above 100 µM; with L1210, above 100000 nM. In addition, the pKa in [5] was 7.4. For the same compound, the ΔTm with Nucleic Acid [6], with Nucleic Acid [7] and with Nucleic Acid [9] was 0.5 throughout.

For `O=C1c2c(O)ccc(O)c2C(=O)c2c(NCCNCCO)ccc(NCCNCCO)c21` [MITOXANTRONE], the ΔTm with Nucleic Acid [1] is above 26.4; in the series on Nucleic Acid [2] it was above 11.7; with Nucleic Acid [6], above 15; in the series with Nucleic Acid [7], 7.4; in the series with Nucleic Acid [8], above 15. For the same compound, the values for the IC50 (in series [4]; with L1210) were 0.01 µM and 2 nM, respectively. In series [5], the pKa is 7.4.

As to `O=C(CN1CCCCC1)Nc1ccc2c(c1)C(=O)c1ccc(NC(=O)CN3CCCCC3)cc1C2=O`, the ΔTm came to 19 in the series on Nucleic Acid [1]; 18.4 in the series on Nucleic Acid [2]; 14.3 in the series on Nucleic Acid [6]; 8.2 with Nucleic Acid [7]; 14.3 with Nucleic Acid [8]. In addition, the IC50 in series [3] was 30 µM; in series [4], above 100 µM; in the series on L1210, 76000 nM. In series [5], the pKa is 10.

Consider `O=C(CCN1CCC(CCO)CC1)Nc1ccc2c(c1)C(=O)c1ccc(NC(=O)CCN3CCC(CCO)CC3)cc1C2=O`, for which the IC50 in series [3] is 3.95 µM; in series [4] it was 5.5 µM; in the series on L1210, 2300 nM. Also, the pKa in series [5] was 10. The ΔTm with Nucleic Acid [6] is above 15; with Nucleic Acid [7], 8.3; in the series with Nucleic Acid [9] it was 4.3.

Turning to `CN1CCN(CC(=O)Nc2ccc3c(c2)C(=O)c2ccc(NC(=O)CN4CCN(C)CC4)cc2C3=O)CC1`, the IC50 in [3] came out at 4.6 µM; in [4] it was 4.6 µM; in the series with L1210 it was 6500 nM. For the same compound, in series [5], the pKa was 9.5. Moreover, the ΔTm with Nucleic Acid [6] was 13.6; in the series with Nucleic Acid [7], 8.2; in the series on Nucleic Acid [9], 4.2.

For the compound `O=C(CCN1CCN(CCO)CC1)Nc1ccc2c(c1)C(=O)c1ccc(NC(=O)CCN3CCN(CCO)CC3)cc1C2=O`, the IC50 in series [3] amounted to 19.5 µM; in series [4], 6.6 µM; with L1210, 4200 nM. Also, the pKa in [5] was 9.5. Also, the ΔTm worked out at 7.2 in the series on Nucleic Acid [6], 4.6 in the series with Nucleic Acid [7] and 2.9 with Nucleic Acid [9].
